Test results taken from ChEMBL document CHEMBL1949603, “Discovery of CS-0777: A Potent, Selective, and Orally Active S1P1 Agonist” (ACS Med Chem Lett, 2011).
Values belong to the molecule of their own block, whether it stands above or below them. The source made the active and inactive calls. The calls are words filed in the database; no cut-off is given here.

Columns and labels:
[1] = Agonist activity at rat S1P3R expressed in CHO-K1 cells by [35S]GTPgammaS binding assay; assay type: functional, cell-based
Summary of the method: (§1)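 Agonist-evoked [35S]GTPγS binding was measured on human or rat S1P1 or S1P3 expressed in transfected CHO-K1 cells.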

[2] = target: Sphingosine 1-phosphate receptor 2 (Homo sapiens) (UniProt O95136); test: Binding affinity to human S1P2R
Sequence of Sphingosine 1-phosphate receptor 2 (Homo sapiens) (O95136 whole entry): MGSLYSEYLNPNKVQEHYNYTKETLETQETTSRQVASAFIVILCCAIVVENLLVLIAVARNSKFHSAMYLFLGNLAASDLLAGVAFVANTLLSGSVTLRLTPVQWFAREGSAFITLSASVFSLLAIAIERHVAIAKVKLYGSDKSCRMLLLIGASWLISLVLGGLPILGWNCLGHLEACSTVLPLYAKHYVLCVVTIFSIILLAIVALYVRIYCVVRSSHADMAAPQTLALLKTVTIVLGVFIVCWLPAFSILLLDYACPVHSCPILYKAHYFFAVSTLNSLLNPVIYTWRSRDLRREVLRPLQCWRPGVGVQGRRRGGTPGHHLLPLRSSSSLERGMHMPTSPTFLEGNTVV

[3] = target: Sphingosine 1-phosphate receptor 1 (Rattus norvegicus, UniProt P48303); test: Agonist activity at rat S1P1 receptor expressed in CHO-K1 cells by [35S]GTPgammaS binding assay; assay type: functional, cell-based; summary of the method: as §1
Sequence of Sphingosine 1-phosphate receptor 1 (Rattus norvegicus, UniProt P48303) (P48303 whole entry): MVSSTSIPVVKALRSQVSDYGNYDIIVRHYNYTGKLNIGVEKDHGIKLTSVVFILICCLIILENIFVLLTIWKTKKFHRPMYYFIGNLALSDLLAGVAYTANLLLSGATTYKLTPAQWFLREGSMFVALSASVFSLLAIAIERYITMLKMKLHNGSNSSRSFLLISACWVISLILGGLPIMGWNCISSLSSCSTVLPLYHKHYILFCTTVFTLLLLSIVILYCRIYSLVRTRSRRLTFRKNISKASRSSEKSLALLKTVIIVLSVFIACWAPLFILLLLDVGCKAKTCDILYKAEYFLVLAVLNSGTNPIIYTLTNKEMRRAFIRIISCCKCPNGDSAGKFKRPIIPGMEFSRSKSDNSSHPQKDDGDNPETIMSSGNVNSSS

[4] = target: Sphingosine 1-phosphate receptor 3 (Homo sapiens, UniProt Q99500); test: Agonist activity at human S1P3R expressed in CHO-K1 cells by [35S]GTPgammaS binding assay; assay type: functional, cell-based; summary of the method: as §1
Sequence of Sphingosine 1-phosphate receptor 3 (Q99500 whole entry): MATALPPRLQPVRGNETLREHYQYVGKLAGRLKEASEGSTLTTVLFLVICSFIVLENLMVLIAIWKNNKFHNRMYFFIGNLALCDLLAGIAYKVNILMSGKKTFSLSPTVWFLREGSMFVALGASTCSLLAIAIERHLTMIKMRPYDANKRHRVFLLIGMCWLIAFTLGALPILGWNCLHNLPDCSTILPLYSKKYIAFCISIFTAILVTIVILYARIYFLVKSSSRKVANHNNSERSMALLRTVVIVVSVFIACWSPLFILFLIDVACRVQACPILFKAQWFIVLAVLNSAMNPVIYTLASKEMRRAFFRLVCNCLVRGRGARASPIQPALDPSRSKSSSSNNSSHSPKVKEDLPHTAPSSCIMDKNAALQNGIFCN

[5] = target: Sphingosine 1-phosphate receptor 5 (Homo sapiens, UniProt Q9H228); test: Agonist activity at human S1P5R; assay type: functional
Sequence of Sphingosine 1-phosphate receptor 5 (Q9H228 whole entry): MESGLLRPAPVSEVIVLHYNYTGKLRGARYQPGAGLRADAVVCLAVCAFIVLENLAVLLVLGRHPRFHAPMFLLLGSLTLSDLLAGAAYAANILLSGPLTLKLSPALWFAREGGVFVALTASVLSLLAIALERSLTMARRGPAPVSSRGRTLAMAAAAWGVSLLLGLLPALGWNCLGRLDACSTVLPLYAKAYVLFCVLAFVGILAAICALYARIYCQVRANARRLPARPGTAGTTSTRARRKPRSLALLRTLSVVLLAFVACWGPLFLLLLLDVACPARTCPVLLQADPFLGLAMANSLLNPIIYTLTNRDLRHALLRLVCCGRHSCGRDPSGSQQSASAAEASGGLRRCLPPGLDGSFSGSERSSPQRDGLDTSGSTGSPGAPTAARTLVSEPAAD

[6] = target: Sphingosine 1-phosphate receptor 1 (Homo sapiens, UniProt P21453); test: Agonist activity at human S1P1 receptor expressed in CHO-K1 cells by [35S]GTPgammaS binding assay; assay type: functional, cell-based; summary of the method: as §1
Sequence of Sphingosine 1-phosphate receptor 1 (Homo sapiens, UniProt P21453) (P21453 whole entry): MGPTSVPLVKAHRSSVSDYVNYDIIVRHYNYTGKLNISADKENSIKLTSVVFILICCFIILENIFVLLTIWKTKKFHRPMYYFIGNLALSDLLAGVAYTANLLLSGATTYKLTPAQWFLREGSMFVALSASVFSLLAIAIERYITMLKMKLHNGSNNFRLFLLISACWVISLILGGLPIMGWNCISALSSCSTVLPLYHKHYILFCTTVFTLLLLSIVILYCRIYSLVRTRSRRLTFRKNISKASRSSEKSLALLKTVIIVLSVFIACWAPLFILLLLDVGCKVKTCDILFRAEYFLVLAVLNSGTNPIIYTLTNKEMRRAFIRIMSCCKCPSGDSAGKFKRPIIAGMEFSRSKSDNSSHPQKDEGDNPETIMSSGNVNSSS

Homo sapiens = organism: Homo sapiens; test: Selectivity ratio of EC50 for human S1P3R to EC50 for human S1P1R; summary of the method: as §1
Rattus norvegicus [7] = organism: Rattus norvegicus; test: Selectivity ratio of EC50 for rat S1P3R to EC50 for rat S1P1R; summary of the method: as §1
[8] = Total body clearance in Sprague-Dawley rat at 0.1 mg/kg, iv; assay type: ADME, organism-based; parameters: dose 0.1 mg/kg, route intravenous; conditions: in vivo
Summary of the method: (§2)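 Clearance and steady-state volume of distribution were calculated from blood data after intravenous dosing of the parent drug to male Sprague−Dawley rats at 0.1 or 1 mg/kg. Values are mean ± SD of four animals.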

[9] = Oral bioavailability in Sprague-Dawley rat at 0.1 mg/kg; assay type: ADME, organism-based; conditions: in vivo
Summary of the method: (§3)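 Male Sprague−Dawley rats given one oral dose of parent drug at 0.1 or 1 mg/kg. Blood levels of parent and phosphate metabolite were measured over time. Bioavailability of the phosphate is the ratio of its AUC after oral dosing to its AUC after intravenous parent dosing at the same dose. Values are mean ± SD of four animals.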

Rattus norvegicus [10] = test: Lymphopenic activity in Lewis rat assessed as recovery in blood lymphocyte counts at 1 mg/kg, po after 5 days; assay type: functional, organism-based; parameters: dose 1 mg/kg
Summary of the method: (§4)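 Lewis rats received one oral dose of 0.1 or 1 mg/kg in 1% MC vehicle. Lymphocytes were counted by automatic hemacytometer and expressed relative to vehicle controls. n = 5 per group, mean ± SE.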

Rattus norvegicus [11] = test: Half life in Sprague-Dawley rat assessed as CS-0777-phosphate at 0.1 mg/kg, po; assay type: ADME, organism-based; parameters: dose 0.1 mg/kg, route oral; conditions: in vivo; summary of the method: as §3
Rattus norvegicus [12] = test: Reduction of cumulative disease score in Lewis rat EAE model at 0.1 mg/kg, po administered daily for 20 days measured after 8 to 21 days relative to control; assay type: functional, organism-based; parameters: dose 0.1 mg/kg
Summary of the method: (§5)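 EAE was induced in 6-week-old female Lewis rats by injecting guinea pig myelin basic protein fragment 68−82 with adjuvant into both hind footpads on day 0. Dosing was oral, daily on days 0–20 (0.01–1 mg/kg). Clinical score (0–6 scale) was recorded daily on days 8–21 and summed to a cumulative score. Analysis used a nonparametric Dunnett test versus vehicle.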

Rattus norvegicus [13] = test: Lymphopenic activity in Lewis rat assessed as recovery of blood lymphocytes at 1 mg/kg, po after 48 hrs relative to control; assay type: functional; summary of the method: as §4
[14] = AUC (0 to infinity) in Sprague-Dawley rat at 1 mg/kg, po; assay type: ADME, organism-based, Plasma; parameters: time infinity, dose 1 mg/kg, route oral; conditions: blood; summary of the method: as §3
[15] = Total body clearance in Sprague-Dawley rat at 1 mg/kg, iv; assay type: ADME, organism-based; parameters: dose 1 mg/kg, route intravenous; conditions: in vivo; summary of the method: as §2
[16] = Volume of distribution at steady state in Sprague-Dawley rat at 1 mg/kg, iv; assay type: ADME, organism-based; parameters: dose 1 mg/kg, route intravenous; conditions: in vivo, read-out: Vdss; summary of the method: as §2
Rattus norvegicus [17] = test: AUC (0 to infinity) in Sprague-Dawley rat assessed as CS-0777-phosphate at 0.1 mg/kg, po; assay type: ADME, organism-based, Plasma; parameters: dose 0.1 mg/kg, route oral, time infinity; conditions: in vivo; summary of the method: as §3
Rattus norvegicus [18] = test: Oral bioavailability in Sprague-Dawley rat assessed as CS-0777-phosphate at 1 mg/kg; assay type: ADME, organism-based; conditions: in vivo; summary of the method: as §3
Rattus norvegicus [19] = test: Tmax in Sprague-Dawley rat assessed as CS-0777-phosphate at 0.1 mg/kg, po; assay type: ADME, organism-based; parameters: dose 0.1 mg/kg, route oral; conditions: in vivo; summary of the method: as §3
Rattus norvegicus [20] = test: Reduction of cumulative disease score in Lewis rat EAE model at 1 mg/kg, po administered daily for 20 days measured after 8 to 21 days relative to control; assay type: functional, organism-based; parameters: dose 1 mg/kg; summary of the method: as §5
[21] = Half life in Sprague-Dawley rat at 0.1 mg/kg, po; assay type: ADME, organism-based; parameters: dose 0.1 mg/kg, route oral; conditions: in vivo; summary of the method: as §3
[22] = Volume of distribution at steady state in Sprague-Dawley rat at 0.1 mg/kg, iv; assay type: ADME, organism-based; parameters: dose 0.1 mg/kg, route intravenous; conditions: in vivo, read-out: Vdss; summary of the method: as §2
[23] = Half life in Sprague-Dawley rat at 1 mg/kg, po; assay type: ADME, organism-based; parameters: dose 1 mg/kg, route oral; conditions: in vivo; summary of the method: as §3
[24] = Tmax in Sprague-Dawley rat at 0.1 mg/kg, po; assay type: ADME, organism-based; parameters: dose 0.1 mg/kg, route oral; conditions: in vivo; summary of the method: as §3
[25] = Oral bioavailability in Sprague-Dawley rat at 1 mg/kg; assay type: ADME, organism-based; conditions: in vivo; summary of the method: as §3
Rattus norvegicus [26] = test: Half life in Sprague-Dawley rat assessed as CS-0777-phosphate at 1 mg/kg, po; assay type: ADME, organism-based; parameters: dose 1 mg/kg, route oral; conditions: in vivo; summary of the method: as §3
Rattus norvegicus [27] = test: Lymphopenic activity in Lewis rat assessed as recovery of blood lymphocytes at 0.1 mg/kg, po after 48 hrs relative to control; assay type: functional; summary of the method: as §4
Rattus norvegicus [28] = test: Cmax in Sprague-Dawley rat assessed as CS-0777-phosphate at 1 mg/kg, po; assay type: ADME, organism-based; parameters: dose 1 mg/kg, route oral; conditions: in vivo; summary of the method: as §3
Rattus norvegicus [29] = test: Cmax in Sprague-Dawley rat assessed as CS-0777-phosphate at 0.1 mg/kg, po; assay type: ADME, organism-based; parameters: dose 0.1 mg/kg, route oral; conditions: in vivo; summary of the method: as §3
[30] = Cmax in Sprague-Dawley rat at 1 mg/kg, po; assay type: ADME, organism-based; parameters: dose 1 mg/kg, route oral; conditions: in vivo; summary of the method: as §3
Rattus norvegicus [31] = test: Lymphopenic activity in Lewis rat assessed as reduction in blood lymphocyte counts at 1 mg/kg, po after 12 hrs relative to control; assay type: functional; parameters: scale not given: the % may be the effect or the level left; summary of the method: as §4
Rattus norvegicus [32] = test: Tmax in Sprague-Dawley rat assessed as CS-0777-phosphate at 1 mg/kg, po; assay type: ADME, organism-based; parameters: dose 1 mg/kg, route oral; conditions: in vivo; summary of the method: as §3
Rattus norvegicus [33] = test: Lymphopenic activity in Lewis rat assessed as reduction in blood lymphocyte counts at 0.1 mg/kg, po after 12 hrs relative to control; assay type: functional; parameters: scale not given: the % may be the effect or the level left; summary of the method: as §4
Rattus norvegicus [34] = test: Oral bioavailability in Sprague-Dawley rat assessed as CS-0777-phosphate at 0.1 mg/kg; assay type: ADME, organism-based; conditions: in vivo; summary of the method: as §3
Rattus norvegicus [35] = test: Lymphopenic activity in Lewis rat assessed as recovery in blood lymphocyte counts at 0.1 mg/kg, po after 5 days; assay type: functional, organism-based; parameters: dose 0.1 mg/kg; summary of the method: as §4
Rattus norvegicus [36] = test: AUC (0 to infinity) in Sprague-Dawley rat assessed as CS-0777-phosphate at 1 mg/kg, po; assay type: ADME, organism-based, Plasma; parameters: time infinity, dose 1 mg/kg, route oral; conditions: in vivo; summary of the method: as §3
[37] = Cmax in Sprague-Dawley rat at 0.1 mg/kg, po; assay type: ADME, organism-based; parameters: dose 0.1 mg/kg, route oral; conditions: in vivo; summary of the method: as §3
[38] = Tmax in Sprague-Dawley rat at 1 mg/kg, po; assay type: ADME, organism-based; parameters: dose 1 mg/kg, route oral; conditions: in vivo; summary of the method: as §3
[39] = AUC (0 to infinity) in Sprague-Dawley rat at 0.1 mg/kg, po; assay type: ADME, organism-based, Plasma; parameters: dose 0.1 mg/kg, route oral, time infinity; conditions: blood; summary of the method: as §3

EC50 [1]: 1.3 nM
Activity [2]: inactive
EC50 [3]: 0.29 nM
SMILES: CCCCCCCCc1ccc(CC[C@](N)(CO)COP(=O)(O)O)cc1 [FTY720-P]

EC50 [4]: 350 nM
EC50 [1]: 200 nM
EC50 [5]: 21 nM
Activity [2]: inactive
EC50 [6]: 1.1 nM
Ratio EC50 (Homo sapiens): 320
EC50 [3]: 1.8 nM
Ratio EC50 (Rattus norvegicus [7]): 100
SMILES: Cc1ccc(CCCC(=O)c2ccc(CC[C@@](C)(N)COP(=O)(O)O)n2C)cc1

clearance [8]: 38 mL/min/kg
bioavailability [9]: 72.2%
t1/2 (Rattus norvegicus [11]): 10.9 h
AUC(0-inf) [14]: 346 ng·h/mL
clearance [15]: 33.7 mL/min/kg
Vd [16]: 18.1 L/kg
AUC (Rattus norvegicus [17]): 686 ng·h/mL
F (Rattus norvegicus [18]): 90.8%
Tmax (Rattus norvegicus [19]): 9.5 h
half-life [21]: 324 min
Vd [22]: 17.1 L/kg
half-life [23]: 624 min
Tmax [24]: 4.75 h
bioavailability [25]: 69.5%
t1/2 (Rattus norvegicus [26]): 11.6 h
Cmax (Rattus norvegicus [28]): 220 ng/mL
Cmax (Rattus norvegicus [29]): 26.4 ng/mL
Cmax [30]: 18.2 ng/mL
Tmax (Rattus norvegicus [32]): 9 h
F (Rattus norvegicus [34]): 80.6%
AUC (Rattus norvegicus [36]): 6280 ng·h/mL
Cmax [37]: 1.89 ng/mL
Tmax [38]: 3.25 h
AUC(0-inf) [39]: 31.7 ng·h/mL
SMILES: Cc1ccc(CCCC(=O)c2ccc(CC[C@@](C)(N)CO)n2C)cc1
Activity (Rattus norvegicus [10]): inactive
Activity (Rattus norvegicus [12]): Active
Activity (Rattus norvegicus [13]): 30.1%
Activity (Rattus norvegicus [20]): Active
Activity (Rattus norvegicus [27]): 71.5%
Activity (Rattus norvegicus [31]): 18.4%
Activity (Rattus norvegicus [33]): 27.4%
Activity (Rattus norvegicus [35]): inactive
